Only some compounds are listed: those with a hit (about 3.5% of all), similar ones and a draw of the others.
MrgX1 ag: agonists of human MrgX1 receptor, primary screen, HEK293 cells, Fluo-4 calcium flux. Mas-related G-protein coupled receptor member X1 (Homo sapiens), Q96LB2. B-score at 10 µM. actives 0.44% (n = 310,000). Fluo-4 calcium fluorescence, agonist mode; stronger effect = higher value. AID 588627, 2011;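 active = calcium response B-score plate-corrected fluorescence ratio at least 3 library SD, with starting fluorescence B-score inside 5 SD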
Target sequence (Q96LB2 whole entry, looked up): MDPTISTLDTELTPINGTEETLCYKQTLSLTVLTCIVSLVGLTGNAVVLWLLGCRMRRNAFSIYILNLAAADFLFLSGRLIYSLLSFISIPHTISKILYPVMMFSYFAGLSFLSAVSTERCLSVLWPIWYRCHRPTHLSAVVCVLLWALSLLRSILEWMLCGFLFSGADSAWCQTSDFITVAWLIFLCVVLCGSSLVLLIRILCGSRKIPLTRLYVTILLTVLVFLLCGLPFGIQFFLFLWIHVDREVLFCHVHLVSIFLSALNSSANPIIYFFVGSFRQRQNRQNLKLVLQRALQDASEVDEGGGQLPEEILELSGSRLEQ
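Test system: HEK293 cells stably expressing human MrgX1 receptor; Input: fifteen thousand cells per well; Dosing: compound delivered in addition one of three; Schedule: overnight seeding, then 1 h dark dye loading; Technique: Fluo-4 NW calcium fluorescence; Measure: B-scored fluorescence response ratio; Controls: positive and negative controls per plate.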
MrgX1 antagonist: antagonists of human MrgX1 receptor, primary screen, HEK293 cells, Fluo-4 calcium flux; Mas-related G-protein coupled receptor member X1 (Homo sapiens), Q96LB2; BAM8-22 antagonism; stronger effect = lower value; B-score at 10 µM; actives 1.3% (n = 310,000); AID 588676, 2011;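 active = calcium-response B-score plate-corrected more than 3 library SD below zero, starting fluorescence within 5 deviations, no agonist response on first addition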;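 note: peak minus trough fluorescence over baseline after final BAM8-22 challenge near maximal dose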
MrgX1 PAM: positive allosteric modulators of MrgX1, primary screen, HEK293 cells, Fluo-4 calcium flux; Mas-related G-protein coupled receptor member X1 (Homo sapiens), Q96LB2; FDSS; stronger effect = higher value; B-score at 10 µM; actives 0.63% (n = 310,000);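 active = plate-corrected calcium response at least 3 library SD above typical, normal starting fluorescence, not activating the receptor alone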;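 note: compound read alongside a low EC10 to EC30 dose of BAM8-22 agonist; peak minus trough fluorescence over baseline measured at the second addition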
RGS4 pot: RGS4 potentiators or activators, primary screen, cell-based, HEK293 M3R inducible RGS4, calcium flux; B-score at 10 µM; AID 463111, 2010; actives 0.92% (n = 310,000); carbachol calcium flux Fluo4; stronger effect = lower value;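 active = B-score of the integrated calcium signal more than 4 SD below the library mean, with starting fluorescence not abnormally high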;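 note: negative B-score means reduced calcium response which marks RGS4 activation or potentiation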
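test system = HEK293 cells with stable M3R and inducible RGS4 | schedule = recording 10 s baseline at 1 Hz, 100 s post-agonist | technique = Fluo4-AM (2 µM) calcium-flux fluorescence, kinetic read | measure = Agonist-evoked peak-minus-minimum fluorescence over baseline, integrated ratio, B score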
RGS4 block: RGS4 inhibitors, primary screen, cell-based, HEK293 M3R inducible RGS4, calcium flux. Fluo-4 calcium flux; stronger effect = higher value; triggered by carbachol at its EC20. B-score at 10 µM. actives 0.45% (n = 310,000). AID 463165, 2010;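 active = B-score, a plate-corrected calcium signal, over three deviations above library mean, with baseline fluorescence within five deviations of library mean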;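 note: RGS4 expression induced by doxycycline in cells with stable M3 receptor; B-score is computed from the integrated fluorescence ratio over baseline after carbachol; higher B-score means a larger calcium signal and so more RGS4 inhibition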
Target sequence (P49798 whole entry, looked up): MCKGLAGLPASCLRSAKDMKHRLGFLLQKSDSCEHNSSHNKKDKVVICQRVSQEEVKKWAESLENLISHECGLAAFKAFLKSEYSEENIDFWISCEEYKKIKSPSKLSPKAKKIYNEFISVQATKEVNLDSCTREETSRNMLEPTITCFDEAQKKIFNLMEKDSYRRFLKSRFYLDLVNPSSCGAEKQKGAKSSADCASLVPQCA
MrgX1 PAM conf: MrgX1 positive allosteric modulators, duplicate retest, confirmation, HEK293 cells, Fluo-4 calcium flux. shares compounds with MrgX1 PAM. Fluo-4 calcium fluorescence, FDSS. activation (ratio percentage), % at 10 µM. actives 13% (n = 1,200). AID 602413, 2012;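 active = ratio at least 3 SD above the weak peptide control, stable starting fluorescence, no direct agonism earlier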;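 note: compound followed by low BAM8-22 agonist challenge near EC20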
MrgX1 antag conf: MrgX1 receptor antagonists, duplicate retest, confirmation, HEK293 cells, Fluo-4 calcium flux; shares compounds with MrgX1 antagonist; BAM8-22 calcium flux; stronger effect = lower value; remaining BAM8-22 calcium response % of control (stronger effect = lower value), % at 10 µM; actives 19% (n = 2,300);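 active = remaining agonist calcium response no higher than 100% minus 3 SD of agonist-only control wells, with starting fluorescence near control levels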;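 note: agonist BAM8-22 given at a near maximal EC90 to ECmax level; peak minus minimum fluorescence divided by baseline after agonist addition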
HEK293 Ca flux: nonspecific calcium signal in parental HEK293, confirmation, counter-screen for MrgX1 antagonist project, parental HEK293 cells, Fluo-4 calcium flux | actives 2% (n = 4,000) | shares compounds with MrgX1 antagonist | fluorescence ratio F(max-min)/F0 at 10 µM | Fluo-4 calcium fluorescence, FDSS | AID 624111, 2012;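 active = duplicate-averaged calcium fluorescence ratio at least three times the standard deviation of buffer wells, a nonspecific response in parental cells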
HEK293 Ca counter: calcium response in parental HEK293 cells, primary screen, counter-screen for MrgX1 allosteric activator project, cell-based, Fluo-4 calcium flux, duplicate. fluorescence ratio F(max-min)/F0 at 10 µM. actives 0.4% (n = 4,000). Fluo-4 fluorescence ratio; stronger effect = higher value. shares compounds with MrgX1 antagonist;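 active = calcium fluorescence ratio, averaged over duplicates, at least 3 SD of the buffer-well ratio, meaning a nonspecific response in receptor-free cells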;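 note: untransfected parental HEK293 lacking MrgX1 used as counterscreen for MrgX1 allosteric activators; fluorescence change taken during the second addition on a kinetic imager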
HEK293 Ca cntr2: calcium response in parental HEK293 cells, primary screen, counter-screen for MrgX1 agonist project, cell-based, Fluo-4 calcium flux, duplicate, agonist mode. shares compounds with MrgX1 antagonist. Fluo-4 calcium fluorescence (FDSS); stronger effect = higher value. fluorescence ratio F(max-min)/F0 at 10 µM. actives 8.7% (n = 4,000). AID 624115, 2012;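 active = calcium fluorescence ratio at least three times the spread of buffer wells, meaning a non-specific response in parental cells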
Numbers stand for hits; . = inactive; / = not tested or not shown.

SMILES | MrgX1 ag | MrgX1 antagonist | MrgX1 PAM | RGS4 pot | RGS4 block | MrgX1 PAM conf | HEK293 Ca flux | HEK293 Ca counter | HEK293 Ca cntr2 | others
COc1ccc(C(=O)CCN2CCN(c3ccccc3F)CC2)cc1 | . | . | 20.3 | . | . | . | . | . | .
Clc1ccc(-c2nnnn2-c2ccc(Cl)cc2)cc1 | . | . | 11 | . | . | . | . | . | .
Cc1ccc(NC(=S)NCC2CCN(C(C)c3ccccc3)C2)cc1 (stereo not given) | . | . | 22 | . | . | . | . | . | .
CCOC(=O)Cc1csc(NC(=O)CSc2nc3cccnc3n2CC)n1 | . | . | 7.27 | . | . | . | . | . | .
CCc1ccc(/C=N/n2c(COc3ccccc3)n[nH]c2=S)cc1 | . | . | . | . | . | / | / | / | /
Cc1ccc(-c2nc3ccccc3[nH]2)cc1NC(=O)c1ccc2c(c1)OCO2 | . | . | . | . | . | / | / | / | /
CN1\C(=C/C=C/C=C/C=[N+](C)C)C(C)(C)c2ccccc21 | / | / | / | . | . | / | / | / | /
C=CCN(c1ccccc1)S(=O)(=O)c1cccc(C(=O)NC2CCN(Cc3ccccc3)CC2)c1 | . | . | . | . | . | / | / | / | /
CN(Cc1ccccc1F)C(=O)CN1c2cccc3cccc(c23)S1(=O)=O | . | . | . | . | . | / | / | / | /
CCN(CC)S(=O)(=O)c1cccc(NC(=O)CSc2nnc(N)s2)c1 | . | . | . | . | . | / | / | / | /
CCN1C(=O)[C@@H]2[C@@H](c3ccc(-c4ccc(C(C)=O)cc4)c(OC)c3)N3CCC[C@@]3(C(=O)OC)[C@@H]2C1=O | . | . | . | / | / | / | / | / | /
Cn1ncc(Br)c1C(=O)NC12CC3CC(CC(C3)C1)C2 | . | . | 8.6 | . | . | . | . | . | .
COC(=O)[C@@H](NC(=O)N1CCC(Cc2ccccc2)CC1)C(C)C | . | . | . | . | . | / | / | / | /
Cc1ccn2cc(-c3ccc(Br)cc3)nc2c1 | . | . | 15 | . | . | . | . | . | .
Brc1ccccc1OCCCOc1cccc2cccnc12 | . | . | . | . | . | / | / | / | /
O=C(N/N=C/c1cc2cc3c(cc2nc1Cl)OCCO3)c1ccccc1O | . | . | . | . | . | / | / | / | /
Cc1ccc(NC(=O)CSc2nc(=O)n(CCCN3CCOCC3)c3c2CCCC3)cc1 | . | . | . | . | . | / | / | / | /
CS(=O)(=O)c1ccc2nc(NC(=O)c3ccco3)sc2c1 | . | . | 9 | . | . | . | . | . | .
c1ccc(-c2nc3nc4ccccc4nc3n2CC2CCCO2)cc1 (stereo not given) | . | . | 7.02 | . | . | . | . | . | .
COC(=O)c1sc(NC(=S)NC(=O)c2ccccc2C)nc1C | . | . | 7.26 | . | . | . | . | . | 56.4
Cc1ccc(Cl)cc1NC(=O)C1CCCN1S(=O)(=O)c1ccc(-c2ccc(=O)[nH]n2)s1 (stereo not given) | . | . | . | . | . | / | / | / | /
Cc1ccc(-c2c(C#N)c(N)nc3c2CCCCC3)o1 | . | . | . | . | . | / | / | / | /
CCN(CC)C(=O)c1cn(-c2cccc(OC)c2)c(=O)c2ccccc12 | . | . | . | . | . | / | / | / | /
Nc1ccc(-c2nc3c(ccc4ccccc43)[nH]2)cc1 | . | . | . | . | . | / | / | / | /
O=C(Cn1c(NCCO)nc2ccccc21)c1ccccc1 | . | . | 7.3 | . | . | . | . | . | .
SMILES | MrgX1 ag | MrgX1 antagonist | MrgX1 PAM | RGS4 pot | RGS4 block | MrgX1 PAM conf | HEK293 Ca flux | HEK293 Ca counter | HEK293 Ca cntr2 | others
CN1C(=O)CSC1=NC12CC3CC(CC(C3)C1)C2 | . | . | 8.2 | . | . | . | . | . | .
O=C(/C=C/c1ccccc1Cl)c1ccc(O)cc1 | . | . | . | . | . | / | / | / | /
Fc1cccc(-c2cc3nc4c(c(N5CCOCC5)n3n2)CCCC4)c1 | . | . | . | . | . | / | / | / | /
Cn1cccc1-c1nc2ccc(NC(=O)c3ccccc3)cc2[nH]1 | . | . | 7.2 | . | . | 39% | . | . | .
O=C(N1CCOCC1)N1CCN(S(=O)(=O)c2cccc([N+](=O)[O-])c2)CC1 | . | . | . | . | . | / | / | / | /
C=C(C)COc1ccc(-c2[nH]ncc2-c2ccccc2)c(O)c1 | . | . | 16 | . | . | 14% | . | . | .
O=C(C[n+]1cc(-c2ccc(Cl)cc2)n2c1CCCCC2)c1ccccc1 | . | . | . | . | . | / | / | / | /
CC1(C)CC2CC(C)(CN2c2ncnc3ccccc23)C1 (stereo not given) | . | . | 24.5 | . | . | 25.5% | . | . | .
COc1ccc(OC)c(Nc2c3ccccc3nc3ccccc23)c1 | . | . | . | . | . | / | / | / | /
COCCn1c(-c2ccccc2)nc2oc3cc(OC)ccc3c(=O)c2c1=O | . | . | . | . | . | / | / | / | /
CC12CCC(C)(c3nc4ccccc4nc31)C2(C)C | . | . | 6.9 | . | . | . | . | . | .
O=C(Cc1ccc([N+](=O)[O-])cc1)N/N=C/c1ccccc1F | . | . | . | . | . | / | / | / | /
C[C@@H]1CCC(=O)N(CC[C@H](Oc2ccccc2)c2ccccc2)CC1 | . | . | . | . | . | / | / | / | /
COC(=O)c1sc2nc(N3CCCCC3)c3c(c2c1N)CCCC3 | . | . | 6.87 | . | . | . | . | . | .
COc1ccc(CCNc2nc(-c3ccncc3)cs2)cc1OC | . | -5.1 | 7.3 | . | . | . | . | . | . | MrgX1 antag conf=78%
O=C(c1ccc(Cl)cc1)C1CCCN(Cc2cccn2-c2cccnc2)C1 (stereo not given) | . | . | 7.5 | . | . | . | . | . | .

Screens deposited in PubChem by Johns Hopkins Ion Channel Center.
